Experimental data taken from paper PMC4073661 (Journal of Natural Products, 2014).
In brackets after ≈: the same amount, converted by molar mass. Entries after “also recorded” stand apart in the source; their conditions may differ.

Experiments:
topoisomerase = details: cited from earlier work
KB cells = details: cited from earlier work
[1] = test system: HT-29 human colon cancer cells; assay: Cytotoxicity against HT-29 cells; format: cell-based
Outline: (§1)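 Cell growth-inhibition screen with paclitaxel as positive control. Each measurement was run in triplicate, and each value is representative of two independent experiments. IC50 was calculated by nonlinear regression.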

topo IIα = topo IIα (Homo sapiens, UniProt P11388); assay: Topoisomerase II assay; format: biochemical; details: 100 μM
caspase-3 = assay: Caspase-3 activation by Western blot; format: cell-based, human; details: 24 h incubation; 1, 5 and 10 μM; cleaved caspase-3 Western blot
[2] = test system: HT-29 cells implanted in immunodeficient NCr nu/nu mice; assay: In vivo hollow fiber assay
Outline: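 Eight- to nine-week-old mice carrying HT-29 cells in hollow fibers received ip doses once daily on days 3–6 after implantation. Vehicle was diluted with water to 13% DMSO and 25% Cremophor; paclitaxel 5 mg/kg was the positive control. Body weight was recorded daily. Fibers were retrieved on day 7 for modified MTT. Net growth (day 7 − day 0 absorbance) was expressed relative to vehicle; n = 6 control, 3 per treatment.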

[3] = test system: CCD-112CoN normal human colon cells; assay: Cytotoxicity against CCD-112CoN cells; format: cell-based
Outline: as §1

[4] = test system: a broad spectrum of normal and tumor cell lines; details: cited from earlier work
[5] = test system: MCF-7S human breast carcinoma; details: read-out: IC50, MCF-7S cell growth; cited from earlier work
[6] = test system: KB human epidermoid carcinoma; details: read-out: IC50, KB cell growth; cited from earlier work
[7] = test system: several human cancer cell lines; details: cited from earlier work
[8] = cited from earlier work
[9] = test system: HT-29 human colon cancer cell; details: 8-day treatment; cited from earlier work
[10] = test system: P-388 murine lymphocytic leukemia cells; details: cited from earlier work
[11] = test system: SKW-3 chronic lymphoid leukemia cells; details: cited from earlier work

Chain of topo IIα (P11388 whole entry): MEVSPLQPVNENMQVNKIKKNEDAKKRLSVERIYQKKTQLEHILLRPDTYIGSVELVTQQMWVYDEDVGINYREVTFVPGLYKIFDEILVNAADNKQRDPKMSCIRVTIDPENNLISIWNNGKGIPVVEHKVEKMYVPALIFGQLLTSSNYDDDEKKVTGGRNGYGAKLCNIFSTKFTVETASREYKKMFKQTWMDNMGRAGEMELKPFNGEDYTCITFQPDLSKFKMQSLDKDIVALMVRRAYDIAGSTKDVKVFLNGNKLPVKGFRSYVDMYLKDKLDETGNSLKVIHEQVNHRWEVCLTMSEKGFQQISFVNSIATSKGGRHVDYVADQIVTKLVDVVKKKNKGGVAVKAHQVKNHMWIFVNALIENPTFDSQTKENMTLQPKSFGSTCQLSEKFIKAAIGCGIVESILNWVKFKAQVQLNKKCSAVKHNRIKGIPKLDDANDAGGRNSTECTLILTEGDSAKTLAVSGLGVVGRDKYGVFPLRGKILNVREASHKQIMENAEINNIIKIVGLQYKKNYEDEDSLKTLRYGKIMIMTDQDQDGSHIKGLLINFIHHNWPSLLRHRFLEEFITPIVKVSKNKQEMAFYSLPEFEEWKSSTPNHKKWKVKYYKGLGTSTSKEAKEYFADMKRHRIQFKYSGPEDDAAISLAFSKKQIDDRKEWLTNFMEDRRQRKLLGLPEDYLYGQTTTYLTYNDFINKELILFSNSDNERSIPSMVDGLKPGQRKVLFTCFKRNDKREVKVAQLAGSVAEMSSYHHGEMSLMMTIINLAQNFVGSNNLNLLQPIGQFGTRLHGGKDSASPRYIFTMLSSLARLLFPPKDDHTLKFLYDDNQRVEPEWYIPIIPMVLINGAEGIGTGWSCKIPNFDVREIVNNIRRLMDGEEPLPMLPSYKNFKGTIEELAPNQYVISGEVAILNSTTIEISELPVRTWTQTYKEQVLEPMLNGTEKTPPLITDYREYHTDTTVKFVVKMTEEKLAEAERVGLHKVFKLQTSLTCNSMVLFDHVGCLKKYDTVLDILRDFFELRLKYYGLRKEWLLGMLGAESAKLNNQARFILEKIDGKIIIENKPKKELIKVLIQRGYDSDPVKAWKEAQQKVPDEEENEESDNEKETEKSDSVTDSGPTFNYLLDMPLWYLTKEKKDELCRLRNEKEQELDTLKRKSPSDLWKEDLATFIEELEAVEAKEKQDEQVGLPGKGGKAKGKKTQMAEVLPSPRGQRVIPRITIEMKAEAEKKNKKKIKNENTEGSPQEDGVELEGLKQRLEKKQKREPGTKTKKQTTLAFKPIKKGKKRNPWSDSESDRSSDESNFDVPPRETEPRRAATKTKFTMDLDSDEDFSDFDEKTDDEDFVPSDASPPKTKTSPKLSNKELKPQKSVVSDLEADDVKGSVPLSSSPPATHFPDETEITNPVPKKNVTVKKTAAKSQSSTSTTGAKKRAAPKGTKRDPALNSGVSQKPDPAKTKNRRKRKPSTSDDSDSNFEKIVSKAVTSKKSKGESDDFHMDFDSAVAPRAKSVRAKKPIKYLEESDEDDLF

For `COc1cc2c(-c3ccc4c(c3)OCO4)c3c(cc2cc1O)COC3=O` [daurinol], the “formation of open circular and linear DNA from topoisomerase-DNA cleavable intermediate” value (topoisomerase) is given as “did not induce the formation of open circular and linear DNA”.
In the case of `COc1cc2c(OC3OCC(OC)C(OC)C3O)c3c(c(-c4ccc5c(c4)OCO5)c2cc1OC)C(=O)OC3` (centres unmarked) [Cleistanthin A], the “GI50 toward KB cells” value (KB cells) is given as 5.6 nM.
`CC(=O)O[C@H]1C(=O)[C@@]2(C)[C@H]([C@H](OC(=O)c3ccccc3)[C@]3(O)C[C@H](OC(=O)[C@H](O)[C@@H](NC(=O)c4ccccc4)c4ccccc4)C(C)=C1C3(C)C)[C@]1(OC(C)=O)CO[C@@H]1C[C@@H]2O` [paclitaxel] showed an IC50 ([1]; Homo sapiens, HT-29, read-out: IC50 values toward the HT-29 cells) of 1 nM.
In the case of `COc1cc2c(O[C@@H]3OC[C@H](OC(C)=O)[C@H](OC(C)=O)[C@H]3O)c3c(c(-c4ccc5c(c4)OCO5)c2cc1OC)C(=O)OC3` [Compound 1, 7-O-[(3,4-di-O-acetyl)-α-L-arabinopyranosyl]-4,5-dimethoxy-3′,4′-methylenedioxy-2,7′-cycloligna-7,7′-dieno-9,9′-lactone], the “topo IIα inhibition (in words)” value (topo IIα) is reported as “did not inhibit DNA topoisomerase IIα activity”, the “caspase-3 activation in HT-29 cells” value (caspase-3) is reported as “induced activation of caspase-3” and the “toxicity in treated mice” value ([2]; 5.0-20.0 mg/kg ip once daily for 4 days, NCr nu/nu mice) is reported as “No gross toxicity was observed; also recorded: no signs of toxicity”. The “relative HT-29 cell growth in hollow fibers” value ([2]; 10.0, 15.0 or 20.0 mg/kg ip once daily for 4 days, compared with 5 mg/kg ip, NCr nu/nu mice) was “statistically significantly different”, the “activity in in vivo hollow fiber assay” value ([2]; HT-29 cells implanted in NCr nu/nu mice) was “showed activity” and the “cytotoxicity toward CCD-112CoN human normal colon cells (in words)” value [3] was “noncytotoxic”.
In the case of `COc1cc2c(O[C@@H]3O[C@H](CO)[C@@H](O)[C@H](O)[C@H]3O)c3c(c(-c4ccc5c(c4)OCO5)c2cc1OC)C(=O)OC3` [cleistanthin B], the “selectivity of cytotoxicity, tumor versus normal cell lines (in words)” value [4] is listed as “showed cytotoxicity toward human tumor cells selectively”.
In the case of `COc1cc2c(O[C@@H]3O[C@H](C)[C@@H](O)[C@H](O)[C@H]3O)c3c(c(-c4ccc5c(c4)OCO5)c2cc1OC)C(=O)OC3` [Patentiflorin A], the IC50 [5] is given as 3 nM and the IC50 [6] is given as 4 nM.
With `COc1cc2c(O[C@@H]3OC[C@H](O)[C@H](O)[C@H]3O)c3c(c(-c4ccc5c(c4)OCO5)c2cc1OC)C(=O)OC3` [Compound 4, phyllanthusmin C] the “cytotoxicity toward CCD-112CoN human normal colon cells (in words)” value [3] was “noncytotoxic”.
In the case of `COc1ccc(-c2c3c(c(OC)c4cc5c(cc24)OCO5)COC3=O)cc1OC` [chinensinaphthol methyl ether], the “cytotoxicity (in words)” value [7] is listed as “did not show such activity”.
For `COc1cc2c(OC)c3c(c(-c4ccc5c(c4)OCO5)c2cc1OC)C(=O)OC3` [justicidin A], the “IC50 toward several human cancer cell lines” value [7] is listed as 0.002 to 0.007 µg/mL and the “cytotoxicity (in words)” value [7] is listed as “highly cytotoxic”.
For Cleistanthoside A tetraacetate, the “IG50 values, cytotoxicity” value [8] is given as “in the nanomolar range”.
With `COc1cc2c(O[C@@H]3O[C@H](CO)[C@@H](O)[C@H](O)[C@H]3O)c3c(c(-c4ccc5c(c4)OCO5)c2cc1OC)C(=O)OC3` [Compound 5, cleistanthin B] the “cytotoxicity against HT-29 human colon cancer cells (in words)” value [1] was “inactive”.
In the case of `COc1cc([C@@H]2c3cc4c(cc3[C@@H](O[C@@H]3O[C@@H]5CO[C@@H](C)O[C@H]5[C@H](O)[C@H]3O)[C@H]3COC(=O)[C@H]23)OCO4)cc(OC)c1O` [etoposide], the “HT-29 cell apoptosis induction” value [9] is given as “induced HT-29 human colon cancer cell apoptosis”, the “caspase-3 activation in HT-29 cells” value (caspase-3) is given as “did not induce caspase-3 activation” and the “cytotoxicity against HT-29 human colon cancer cells (in words)” value [1] is given as “inactive”.
In the case of `COc1cc2c(O[C@@H]3OC[C@H](O)[C@H](O)[C@H]3O)c3c(c(-c4ccc5c(c4)OCO5)c2cc1OC)C(=O)OC3` [Acutissimalignan A], the “IC50 toward P-388 cells” value [10] is listed as 0.02 µg/mL (≈ 0.039 µM).
In the case of `COc1cc2cc3c(c(-c4ccc5c(c4)OCO5)c2cc1OC)C(=O)CO3` [Justicidin B], the “cytotoxicity toward SKW-3 cells (in words)” value [11] is given as “cytotoxic”.
